The text below walks through data of ChEMBL document CHEMBL1152813, “Synthesis of puromycin derivatives with backbone-elongated substrates and associated translation inhibitory activities” (Bioorg Med Chem, 2009).

pIC50: −log10 of the molar value.

Data set [1] can be described thus: Solubility in water. In kind it is physicochemical. The settings on record: buffer.
Data set [2] concerns Escherichia coli. As to the kind of experiment: Inhibition of firefly luciferase mRNA translation in Escherichia coli after 1 hr relative to control. In kind it is functional. An outline of the steps:
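Reconstituted E. coli translation system translating firefly luciferase mRNA with CCPmn derivatives at 2.5–30 µM (2.5–120 µM for some), 1 h incubation. Luciferase activity (c.p.s.) read by luminescence counter; translation efficiency (%) set against a serial-dilution calibration of control luciferase translated without CCPmns; three independent experiments, standard deviations.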

As for `C[C@H](CN)C(=O)N[C@H]1[C@@H](O)[C@H](n2cnc3c(N(C)C)ncnc32)O[C@@H]1COP(=O)(O)O`, the solubility entry in data set [1] is “Soluble”.
Same read-out and setting: the result for `C[C@H](CO)C(=O)N[C@H]1[C@@H](O)[C@H](n2cnc3c(N(C)C)ncnc32)O[C@@H]1COP(=O)(O)O` reads “Soluble”; that for `CC(=O)N[C@H]1[C@@H](O)[C@H](n2cnc3c(N(C)C)ncnc32)O[C@@H]1COP(=O)(O)O`, “Soluble”.
The term pIC50 denotes the IC50 on a negative log10 scale, so that one unit is a factor of ten. A lower pIC50 goes with a high IC50. `C[C@H](CO)C(=O)N[C@H]1[C@@H](O)[C@H](n2cnc3c(N(C)C)ncnc32)O[C@@H]1COP(=O)(O)O[C@H]1[C@@H](O)[C@H](n2ccc(N)nc2=O)O[C@@H]1COP(=O)(O)O[C@H]1[C@@H](O)[C@H](n2ccc(N)nc2=O)O[C@@H]1CO`: the solubility result in data set [1] is “Soluble”. Moreover, the pIC50 in data set [2] was 4.92.
As for `C[C@H](CN)C(=O)N[C@H]1[C@@H](O)[C@H](n2cnc3c(N(C)C)ncnc32)O[C@@H]1COP(=O)(O)O[C@H]1[C@@H](O)[C@H](n2ccc(N)nc2=O)O[C@@H]1COP(=O)(O)O[C@H]1[C@@H](O)[C@H](n2ccc(N)nc2=O)O[C@@H]1CO`, the solubility result in data set [1] is recorded as “Soluble”. The molecule also had a pIC50 in data set [2] of 4.48.
In the case of `CC(=O)N[C@H]1[C@@H](O)[C@H](n2cnc3c(N(C)C)ncnc32)O[C@@H]1COP(=O)(O)O[C@H]1[C@@H](O)[C@H](n2ccc(N)nc2=O)O[C@@H]1COP(=O)(O)O[C@H]1[C@@H](O)[C@H](n2ccc(N)nc2=O)O[C@@H]1CO`, the solubility entry in data set [1] is given as “Soluble”. The molecule also gave a pIC50 in data set [2] of 4.18.
Turning to `COc1ccc(C[C@H](N)C(=O)N[C@H]2[C@@H](O)[C@H](n3cnc4c(N(C)C)ncnc43)O[C@@H]2COP(=O)(O)O[C@H]2[C@@H](O)[C@H](n3ccc(N)nc3=O)O[C@@H]2COP(=O)(O)O[C@H]2[C@@H](O)[C@H](n3ccc(N)nc3=O)O[C@@H]2CO)cc1`, the solubility entry in data set [1] is “Soluble”. Also, the pIC50 in data set [2] is 5.30.
Regarding `CN(C)c1ncnc2c1ncn2[C@@H]1O[C@H](CO)[C@@H](NC(=O)CCO)[C@H]1O`, the solubility result in data set [1] is “Insoluble”.
